Screening data as filed in PubChem.
Hits are enriched below; roughly 3.1% of the tested compounds scored in any of these assays.
MBD2 DNA inh – inhibitors of human MBD2 binding to methylated oligonucleotide; TR-FRET; 0.31% of 370,000 active; Q9UBB5; AID 686964; inhibition, % at 4.4 µM; in the data active = inhibition above about 13%
ABHD5-PLIN5 inh – ABHD5-PLIN5 protein interaction inhibition; Q00G26+Q8WTS1; Split G. princeps luciferase complementation, luminescence, 4 h; inhibition, % at 4 µM; 0.78% of 360,000 active;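 active = inhibition above the mean inhibition across every tested compound plus 3 SD, cut at about 22% in these data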;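 also: 0% = DMSO only wells and the 100% control is not disclosed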
PRMT1 FP inh – PRMT1 (human) inhibition, primary screen | Q99873 | recombinant PRMT1, activity-based probe fluorescence polarization | inhibition, % at 2.79 µM | 1.3% of 370,000 active | AID 652257;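 active = inhibition above about 21% made by adding two undisclosed values, limit read from the data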
UHRF1 binding – UHRF1 methyl-DNA binding inhibition; Q96T88; UHRF1 binding to methylated oligo, TR-FRET; inhibition, % at 4.4 µM; 0.75% of 370,000 active; in the data active = inhibition above about 21%;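 also: UHRF1 SRA domain binding a hemimethylated CpG hairpin DNA probe; 0% = median of test compound wells and 100% = reference inhibitor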
Target sequence (Q96T88 whole entry, looked up, the tested form may be a part): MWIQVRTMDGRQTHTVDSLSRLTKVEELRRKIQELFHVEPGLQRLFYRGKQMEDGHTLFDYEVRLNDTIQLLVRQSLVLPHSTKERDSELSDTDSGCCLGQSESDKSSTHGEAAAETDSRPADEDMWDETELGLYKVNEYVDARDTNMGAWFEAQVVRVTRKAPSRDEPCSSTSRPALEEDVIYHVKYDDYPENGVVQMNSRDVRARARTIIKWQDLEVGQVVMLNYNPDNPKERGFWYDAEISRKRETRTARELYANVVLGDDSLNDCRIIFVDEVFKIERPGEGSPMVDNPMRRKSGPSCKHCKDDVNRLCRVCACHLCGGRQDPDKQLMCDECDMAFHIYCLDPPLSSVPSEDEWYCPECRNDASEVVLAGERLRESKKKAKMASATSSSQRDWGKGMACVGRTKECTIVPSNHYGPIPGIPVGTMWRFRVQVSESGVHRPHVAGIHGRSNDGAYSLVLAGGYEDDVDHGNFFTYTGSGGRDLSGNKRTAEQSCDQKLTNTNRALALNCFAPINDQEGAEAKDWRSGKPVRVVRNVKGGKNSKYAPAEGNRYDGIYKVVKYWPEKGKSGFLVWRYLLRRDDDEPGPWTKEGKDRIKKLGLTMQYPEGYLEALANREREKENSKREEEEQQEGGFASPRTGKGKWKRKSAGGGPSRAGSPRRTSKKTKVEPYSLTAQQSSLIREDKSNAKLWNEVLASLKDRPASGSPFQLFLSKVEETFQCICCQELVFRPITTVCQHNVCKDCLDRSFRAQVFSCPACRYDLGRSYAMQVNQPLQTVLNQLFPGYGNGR
RBBP9 inhibitor – inhibitors of human serine hydrolase RBBP9 | O75884 | recombinant RBBP9, FP-Rh probe fluorescence polarization | inhibition, % at 7.94 µM | 0.2% of 220,000 active | AID 1515;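 active = inhibition above the campaign mean of all tested compounds plus 3 SD, cut at about 14% in these data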;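 also: plate controls were DMSO wells with RBBP9 for no effect and wells lacking RBBP9 protein for full effect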
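System: RBBP9 protein / Buffer or medium: Tris/NaCl buffer pH 8.0 with 0.1% Pluronic / Probe or stimulus: Serine-hydrolase probe FP-Rh, 375 nM pre-mixing / Dosing: 7.94 µM single dose, 0.794% DMSO / Times: enzyme-compound preincubation 30 min, then probe labeling 45 min, 25 °C / Technique: fluorescence polarization (mP), excitation 525 nm, emission 598 nm / Replication: singlicate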
LEDGF integ inh – blocks HIV-1 LEDGF/p75-dependent DNA integration. TR-FRET IN-LEDGF/p75 DNA integration, Eu/Cy5. inhibition, % at 3.7 µM. 0.64% of 370,000 active;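 active = inhibition above the screen-wide mean plus 3 SD, cut at about 13% in these data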;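 also: signal is the Cy5 over europium emission ratio at 671 and 618 nm; 0% = plate median of compound wells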
ABHD5-PLIN5 conf – confirmation of human ABHD5-PLIN5 interaction inhibitors; inhibition, % at 4 µM; shares compounds with ABHD5-PLIN5 inh; AID 651612; 67% of 2,200 active; biochemical ABHD5-PLIN5 interaction, luminescence; in the data active = inhibition above about 23%;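 also: 0% = DMSO vehicle wells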
HNF4 split-luc – HNF4 split-luciferase signal hit, counter-screen. shares compounds with ABHD5-PLIN5 inh. 77% of 2,200 active. HNF4 dimerization, luminescence, biochemical. inhibition, % at 4 µM;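 active = mean inhibition across replicate wells exceeding the computed hit threshold, cut at about 13% in these data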;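 also: light from luciferase halves that rejoin when HNF4 fusion proteins dimerize; 0% = DMSO only wells and the 100% control is not given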
An asterisk follows results filed as active.

Results for O=C(C=Cc1cccs1)c1ccc(Cl)s1 ?
MBD2 DNA inh: -2; ABHD5-PLIN5 inh: 24*; PRMT1 FP inh: 1; UHRF1 binding: 0; LEDGF integ inh: -3; ABHD5-PLIN5 conf: 60*; HNF4 split-luc: 40*

Results for CCN(CC)S(=O)(=O)c1ccc(N2CCc3ccccc3C2)nc1 ?
MBD2 DNA inh: 1; ABHD5-PLIN5 inh: 44*; PRMT1 FP inh: 2; UHRF1 binding: -3; LEDGF integ inh: 0; ABHD5-PLIN5 conf: 61*; HNF4 split-luc: 72*

How did O=C(NCCCN1CCOCC1)c1sc2cc([N+](=O)[O-])ccc2c1Cl do in these assays?
ABHD5-PLIN5 inh: 24*; RBBP9 inhibitor: 4; ABHD5-PLIN5 conf: 5; HNF4 split-luc: 66*

Results for Cc1sc2ncn(-n3c(C)ccc3C)c(=O)c2c1C ?
MBD2 DNA inh: -1; ABHD5-PLIN5 inh: -4; PRMT1 FP inh: 2; UHRF1 binding: 0; RBBP9 inhibitor: -4; LEDGF integ inh: -1

Results for O=[N+]([O-])/C=C\c1ccc(N2CCOCC2)cc1 ?
MBD2 DNA inh: 0; ABHD5-PLIN5 inh: 65*; PRMT1 FP inh: 6; UHRF1 binding: -2; LEDGF integ inh: 2; ABHD5-PLIN5 conf: 88*; HNF4 split-luc: 89*

How did COc1ccc(CN(C(=O)/C=C/C(=O)c2ccc(OC)cc2O)C(C(=O)NC2CCCCC2)c2ccncc2)cc1 (configuration not stated) do in these assays?
MBD2 DNA inh: -3; ABHD5-PLIN5 inh: 6; PRMT1 FP inh: -3; UHRF1 binding: -2; RBBP9 inhibitor: -6; LEDGF integ inh: 0

How did O=C(Nc1ccc(Cl)c(Cl)c1)C1CCCN(c2nnc(-n3cccc3)s2)C1 (configuration not stated) do in these assays?
MBD2 DNA inh: -6; PRMT1 FP inh: 0; UHRF1 binding: 1; LEDGF integ inh: 5

Results for COc1cc(-n2c(N)c(C(=O)NCc3ccco3)c3nc4ccccc4nc32)cc(OC)c1OC ?
MBD2 DNA inh: -1; ABHD5-PLIN5 inh: 13; PRMT1 FP inh: 0; UHRF1 binding: -2; RBBP9 inhibitor: 8; LEDGF integ inh: -2

What do the screens show for `COc1ccc(C(C[N+](=O)[O-])c2c(C)cc3ccccn23)c(OC)c1` (configuration not stated)?
MBD2 DNA inh: 2; ABHD5-PLIN5 inh: 30*; PRMT1 FP inh: 4; UHRF1 binding: -3; LEDGF integ inh: 1; ABHD5-PLIN5 conf: 45*; HNF4 split-luc: 29*

Results for CCOC(=O)C(c1ccccc1)C(Nc1ccc(F)cc1)c1ccccn1 (configuration not stated) ?
MBD2 DNA inh: 7; ABHD5-PLIN5 inh: 3; PRMT1 FP inh: -3; UHRF1 binding: -3; RBBP9 inhibitor: 2; LEDGF integ inh: 3

What do the screens show for `Oc1ccc(C[C@H]2CN([C@@H](Cc3ccccc3)CN3CCCC3CN3C(=S)NC[C@@H]3Cc3ccccc3)C(=S)N2CCc2ccccc2)cc1` (some centres not stated)?
MBD2 DNA inh: 1; ABHD5-PLIN5 inh: 2; PRMT1 FP inh: -2; UHRF1 binding: -1; LEDGF integ inh: 4

Results for COc1ccc(OC)c(CCNC(=O)Cn2sc3nc(C)cc(C)c3c2=O)c1 ?
RBBP9 inhibitor: 9

What do the screens show for `CC(C)C(NS(=O)(=O)c1ccccc1)C(=O)OCc1cc([N+](=O)[O-])cc2c1OCOC2` (configuration not stated)?
MBD2 DNA inh: -1; ABHD5-PLIN5 inh: 45*; PRMT1 FP inh: -1; UHRF1 binding: -3; RBBP9 inhibitor: -11; LEDGF integ inh: -6; ABHD5-PLIN5 conf: 4; HNF4 split-luc: 6

Results for O=S(N1CCCCC1)C12CC3CC(CC(C3)C1)C2 (configuration not stated) ?
MBD2 DNA inh: -2; ABHD5-PLIN5 inh: 7; PRMT1 FP inh: -1; UHRF1 binding: -2; RBBP9 inhibitor: -11; LEDGF integ inh: -2

What do the screens show for `O=C(C1CCCO1)N1CCN(Cc2c(O)ccc3ccccc23)CC1` (configuration not stated)?
MBD2 DNA inh: -4; ABHD5-PLIN5 inh: 41*; PRMT1 FP inh: 23*; UHRF1 binding: -1; RBBP9 inhibitor: 4; LEDGF integ inh: -1; ABHD5-PLIN5 conf: 72*; HNF4 split-luc: 102*
